# Tests used:
# [1] = tested on: AML patient-derived xenografts; conditions: oral administration; cited from earlier work
# [2] = tested on: TF-1/FLT3-ITD cells expressing HCK-T338H; test: Growth inhibition; assay type: cell-based, human
# Outline: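 TF-1 cells made cytokine-independent by retroviral FLT3-ITD transduction, then retrovirally transduced with wild-type or mutant HCK. Each population exposed to a wide range of test compound concentrations; viability read by Cell Titer-Blue. Each point in triplicate, normalized to DMSO (no inhibitor) control, plotted as mean ± SE. IC50 estimated by nonlinear regression fit of concentration-response curves.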
# [3] = tested on: Philadelphia chromosome-positive CML cells; conditions: at concentrations that did not directly inhibit BCR-ABL; cited from earlier work
# [4] = tested on: Rat-2 cells expressing HCK-YF; test: Soft-agar colony-forming assay, Rat-2 fibroblasts transformed with HCK-YF; assay type: cell-based; conditions: 1 μM A-419259, soft agar, two weeks
# Outline: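 Rat-2 fibroblasts infected with 293T-produced retroviruses carrying the HCK-YF codon mutagenesis library, then G-418 selected. Cells plated in soft agar (semi-solid medium) with test compound at 1.0 μM, 5,000 cells per plate, selected two weeks. Picked colonies expanded in 2D without inhibitor, then re-assayed with test compound or DMSO carrier in triplicate. Colonies Wright-Giemsa stained and counted; mean ± SE.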
# [5] = tested on: Rat-2 resistant clone 5-1 (HCK-YF mutant library); assay type: cell-based; conditions: resistant clone 5-1, 1 μM A-419259 vs DMSO
# [6] = target: kinome panel (HCK, other SRC-family members, FLT3 and other Class III receptor tyrosine kinases); conditions: KINOMEscan; cited from earlier work
# HCK-T338H [7] = target: T1, HCK-T338H (Homo sapiens, UniProt P08631, T333H); test: HCK activation loop autophosphorylation; assay type: cell-based
# Outline: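 GM-CSF-dependent TF-1 cells were made cytokine-independent by retroviral FLT3-ITD, then retrovirally transduced with mutant HCK. For kinase activity, cells were exposed to 0, 30, 100 or 300 nM test compound; HCK was immunoprecipitated and blotted for pY416 and total HCK (3 independent experiments, normalized to DMSO). IC50: Cell Titer-Blue viability across a concentration range, triplicate, DMSO-normalized, nonlinear regression.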
# HCK-T338H [8] = target: T1, HCK-T338H; test: HCK activation loop autophosphorylation; assay type: cell-based; conditions: 293T cells, 100 and 1,000 nM A-419259
# HCK-T338M = HCK-T338M (Homo sapiens, UniProt P08631, T333M); test: HCK activation loop autophosphorylation; assay type: cell-based
# Outline: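 Transfected human 293T cells expressing the mutant kinase were treated with the test compound at 0, 100 or 1000 nM, with DMSO as the no-inhibitor control. HCK was immunoprecipitated and immunoblotted for pY416 and total HCK, then detected with infrared-dye secondary antibodies. The pY416/HCK signal ratio was normalized to DMSO; mean ± SE of two independent experiments.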
# T1 sequence (P08631 22-526 T333H): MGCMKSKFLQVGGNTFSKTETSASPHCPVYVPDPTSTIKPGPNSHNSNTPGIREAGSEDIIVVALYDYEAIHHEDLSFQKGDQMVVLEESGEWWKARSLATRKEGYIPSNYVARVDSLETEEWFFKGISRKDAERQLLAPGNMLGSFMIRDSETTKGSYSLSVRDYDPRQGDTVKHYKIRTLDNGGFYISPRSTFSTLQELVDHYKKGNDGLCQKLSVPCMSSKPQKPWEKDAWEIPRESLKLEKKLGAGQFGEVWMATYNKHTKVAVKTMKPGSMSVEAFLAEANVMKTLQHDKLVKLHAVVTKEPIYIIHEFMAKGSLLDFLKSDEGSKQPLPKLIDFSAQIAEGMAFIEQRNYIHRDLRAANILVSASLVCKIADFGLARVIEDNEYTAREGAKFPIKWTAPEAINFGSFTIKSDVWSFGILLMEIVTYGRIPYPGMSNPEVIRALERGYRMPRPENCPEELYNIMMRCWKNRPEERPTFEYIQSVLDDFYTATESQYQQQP
# Sequence of HCK-T338M (P08631 22-526 T333M): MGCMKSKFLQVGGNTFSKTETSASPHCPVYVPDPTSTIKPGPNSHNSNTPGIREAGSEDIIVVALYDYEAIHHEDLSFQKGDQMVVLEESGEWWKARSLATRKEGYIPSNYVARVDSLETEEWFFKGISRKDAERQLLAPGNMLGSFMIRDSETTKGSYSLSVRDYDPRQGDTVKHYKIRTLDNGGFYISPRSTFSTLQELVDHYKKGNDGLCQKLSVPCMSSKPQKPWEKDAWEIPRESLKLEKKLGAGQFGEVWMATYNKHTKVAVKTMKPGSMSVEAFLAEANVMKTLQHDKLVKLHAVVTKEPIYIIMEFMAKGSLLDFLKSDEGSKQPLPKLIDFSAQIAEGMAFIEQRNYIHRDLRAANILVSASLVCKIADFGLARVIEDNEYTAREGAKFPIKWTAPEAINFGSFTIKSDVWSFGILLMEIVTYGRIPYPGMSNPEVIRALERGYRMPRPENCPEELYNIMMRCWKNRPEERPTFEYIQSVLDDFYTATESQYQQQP
smiles,measurement,setting,value
CN1CCN(C2CCC(n3cc(-c4ccc(Oc5ccccc5)cc4)c4c(N)ncnc43)CC2)CC1 (stereo not shown) [A-419259],activity in mice bearing AML patient-derived xenografts,[1],potent activity
same,sensitivity of TF-1/FLT3-ITD cells to growth inhibition,[2]; HCK-T338H expression vs wild-type HCK,reduced sensitivity
same,shift in the IC50 for growth suppression,[2]; HCK-T338H vs wild-type HCK in TF-1/FLT3-ITD cells,2 fold
same,IC50,"[2]; read-out: IC50, growth suppression, TF-1/FLT3-ITD cells expressing HCK-T338H",~0.1 µM
same,growth arrest and apoptosis of CML cells,[3],induced growth arrest and apoptosis
same,colony formation by control cells expressing HCK-YF,[4],completely blocked colony formation
same,colony formation in the presence vs absence of A-419259,[5],equal numbers of colonies in the presence or absence of A-419259
same,kinase specificity profile,[6],remarkably narrow specificity profile
same,Tyr416 phosphorylation of HCK-T338H in the presence of A-419259,"HCK-T338H [7]; TF-1/FLT3-ITD cells, concentrations up to 100 nM",remained phosphorylated on Tyr416
same,IC50,"HCK-T338H [7]; read-out: IC50, kinase inhibition, TF-1/FLT3-ITD cells expressing HCK-T338H",~0.1 µM
same,activation loop phosphorylation (pY416) of HCK-T338H,HCK-T338H [8],no change in activation loop phosphorylation
same,resistance of HCK-T338M autophosphorylation to A-419259,"HCK-T338M; 293T cells, 100 nM A-419259",complete resistance
same,resistance of HCK-T338M autophosphorylation to A-419259,"HCK-T338M; 293T cells, 1,000 nM A-419259",partial resistance

# Reference: publication PMC8136437 (ACS chemical biology, 2020)
